High-throughput results (PubChem BioAssay)
Only some compounds are listed: those with a hit (about 6.4% of all), similar ones and a draw of the others.
E coli WT exp = growth inhibitors of wild-type E. coli, primary screen, strain BW25113, expanded library, OD600; OD600 absorbance; growth inhibition, % at 100 µM; actives 0.15% (n = 98,000); AID 710, 2007;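 active = growth inhibition above about 50% at one test dose, limit read from the data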;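 also: growth measured after 20 h incubation at 37 °C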
tolC growth inh = growth inhibitors of E. coli tolC mutant, primary screen, strain BW25113 ΔtolC::kan, 384-well; AID 573, 2007; actives 2.2% (n = 65,000); growth inhibition, % at 10 µM (by protocol); OD615;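 active = growth inhibition at or above a cutoff equal to the mean over every tested compound plus 3 SD, cut at about 60% in these data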;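 also: growth measured after 20 h incubation at 37 °C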
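test system = E. coli BW25113 ΔtolC::kan bacteria | medium = LB with kanamycin 50 µg/mL | signal = OD at 615 nm | schedule = 37 °C, 20 h exposure | evaluation = % inhibition of E. coli growth | compound dosing = one dose of 10 µM final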
HUVEC prolif 384 = inhibitors of HUVEC proliferation, primary screen, cell-based, 384-well; viability, % at 10 µM (by protocol); actives 1.1% (n = 86,000); AID 648, 2007; CellTiter-Glo luminescence, 72 h; stronger effect = lower value;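 active = viability at or below 30%; inactive = viability above 30%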;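 also: 100% = median luminescence of DMSO-only cell control wells on each plate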
Jurkat viability = cytotoxicity toward Jurkat T cells, primary screen, cytotoxicity control, cell-based, Jurkat E6.1, 60K MLSMR library; inhibition, % at 4 µM; actives 1.2% (n = 56,000); AID 463, 2006; Jurkat E6.1 viability, ATP luminescence, 48 h;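 active = inhibition above the mean inhibition of all tested compounds plus 3 SD, cut at about 28% in these data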
H69AR growth 86K = proliferation blockers of H69AR lung cancer cells, primary screen, cell-based, human, 86K library. H69AR lung tumor viability, ATP luminescence, 72 h; stronger effect = lower value. AID 598, 2007. viability, % at 10 µM. actives 6% (n = 85,000);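 active = viability at or below 40%; inactive = viability above 40%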;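 also: multidrug resistant small cell line overexpressing MRP-1 efflux transporter; 100% = mean luminescence of untreated control wells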
Fibroblast inh = antiproliferative effect on LL 47 fibroblasts – human, LL 47 cells, CellTiter-Glo luminescence, primary screen | viability, % at 10 µM | LL 47 human lung fibroblast viability, ATP luminescence; stronger effect = lower value | AID 719, 2007 | actives 1.1% (n = 85,000);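 active = viability at or below 50% in the single dose screen; inactive = viability above 50%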;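 also: compound exposure lasted 72 h before the ATP readout; 100% = median luminescence of untreated cell-only wells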
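Material: Human LL 47 lung fibroblast cells | Input: 1,150 cells/well | Buffer or medium: IMEM plus 15% FBS | Compound dosing: 0.1% DMSO in all compound wells | Times: Overnight cell rest, 72 h compound treatment at 37 °C | Signal: CellTiter-Glo luminescence measuring cellular ATP | Measure: % viability versus median cells-only luminescence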
The depositor's hits bear a star; · = no result given.

SMILES	E coli WT exp	tolC growth inh	HUVEC prolif 384	Jurkat viability	H69AR growth 86K	Fibroblast inh
O=C(c1cc2ccccc2o1)N1CCN(c2ccccc2Cl)CC1	-10.0	100.0*	112.8	-0.8	88.0	99.6
CCSc1nnc([C@@H]2CCCN2C(=O)OC(C)(C)C)o1	-3.0	-28.8	87.5	-0.2	101.5	93.5
O=C(CN(c1ccc(F)cc1)S(=O)(=O)c1ccc2c(c1)OCCO2)NCc1ccccn1	7.0	-1.0	103.0	4.0	85.5	101.1
Cc1ccc2nc(NC(=O)CCn3c(=O)sc4ccccc43)sc2c1	1.0	·	66.7	·	81.6	106.5
O=C1CC(N2CCN(C3CCc4ccccc4C3)CC2)C(=O)N1c1ccccc1 (configuration not stated)	·	-9.6	105.3	-0.7	95.3	101.4
COC(=O)c1ccccc1NC(=O)CSc1nnnn1C1CCCCC1	-2.0	48.7	101.9	0.9	66.2	98.6
N/C(COc1ccccc1)=N\NC(=O)c1cccnc1Oc1ccccc1	8.0	·	113.1	·	84.8	106.5
Cc1noc(C)c1C(=O)Nc1sc(C)c(-c2ccccc2)c1C#N	-4.0	97.3*	57.3	-0.8	32.0*	94.9
C=CCNc1nc2c(c(=O)n(C)c(=O)n2C)n1CCCCCC	-21.0	21.7	·	82.4*	·	·
Cc1nc2nc(C)c(CCC(=O)NCc3ccc4c(c3)OCO4)c(C)n2n1	2.0	-8.9	95.7	-3.9	26.4*	99.5
Cc1ccc(C(C)C)c(Oc2nnnn2-c2ccccc2)c1	8.0	92.2*	84.4	12.3	30.2*	87.1
CC(C)OCCCNc1ncnc2c1[nH]c1ccccc12	16.0	100.0*	71.7	67.3*	40.6	86.6
O=c1c2ccccc2sn1-c1ccc(S(=O)(=O)N2CCCC2)cc1	-3.0	-4.6	·	-3.7	·	·
COc1ccc(OC)c(S(=O)(=O)Nc2ccc(Oc3ccccc3)cc2)c1	-5.0	·	90.6	·	94.4	91.6
Cc1cccc2sc(NC(=O)CN(C)S(=O)(=O)c3cccs3)nc12	-9.0	11.2	87.9	·	87.8	97.9
CC(C)COc1ccc(Cc2cnc(N)nc2N)cc1	66.0*	·	84.6	·	84.2	92.3
CCc1ccc2[nH]c(=O)c(CN(Cc3ccccc3OC)Cc3nnnn3Cc3ccco3)cc2c1	-18.0	37.1	72.8	2.2	12.4*	98.0
O=C1CSC(c2ccccn2)N1Cc1cn2ccccc2n1 (configuration not stated)	1.0	-12.3	99.8	0.1	93.7	13.7*
COc1ccc(OC)c(NC(=O)c2cc(-c3cc(Cl)ccc3O)n[nH]2)c1	-11.0	9.3	45.0	10.1	1.2*	50.4
CCOC(=O)c1c(C)oc2c1c(C(c1cccnc1)N1CCCCC1)c(O)c1ccccc12 (configuration not stated)	-8.0	·	47.6	·	7.3*	54.3
Cc1c(O)ccc2c3c(c(=O)oc12)CCCC3	6.0	24.8	74.1	5.2	83.3	98.7
CCCn1nc(NC(=O)c2cccs2)c2cc3cc(OC)ccc3nc21	0.0	33.5	·	-5.1	·	·
O=C(c1cc(-c2cccc(O)c2)on1)N1CCN(C(c2ccccc2)c2ccccc2)CC1	-2.0	28.0	79.7	4.5	5.2*	84.5
COc1ccc(CC(=O)Nc2nc(C)cs2)cc1OC	7.0	14.4	102.0	37.0*	84.2	·
c1ccc(Cn2nnc3c(N4CCCCCC4)ncnc32)cc1	4.0	53.6	80.0	23.7	66.2	77.0
SMILES	E coli WT exp	tolC growth inh	HUVEC prolif 384	Jurkat viability	H69AR growth 86K	Fibroblast inh
CCCCC(SCC(=O)Nc1ccccc1)C(=O)O (configuration not stated)	-2.0	-4.2	108.1	5.2	·	100.0
COCC(C)NC(=O)NC1(C(F)(F)F)Oc2ccc(Cl)cc2O1 (configuration not stated)	4.0	-12.8	51.8	·	22.8*	64.6
O=C(NCc1ccc2c(c1)OCO2)c1nnc(Cc2ccc(Cl)cc2)o1	·	2.8	72.0	3.7	98.1	95.9
CC1=C(C(=O)OC2CCCCCCC2)C(c2cc3c(cc2Br)OCO3)CC(=O)N1 (configuration not stated)	2.0	·	5.0*	·	5.8*	91.3
CCNc1ccc(C(=O)OCC)cc1NC(=O)c1cccc(N(C)C)c1	0.0	22.6	50.5	·	22.1*	50.6
COc1ccc(-c2cc3ccccc3oc2=O)cc1NC(=O)c1ccc(Br)o1	0.0	-21.8	47.8	10.2	31.6*	90.4
CC(C)c1nc(SCC(=O)Nc2cccc(C(F)(F)F)c2)c2c(=O)n(C)c(=O)n(C)c2n1	2.0	-6.7	75.8	-2.2	48.9	79.7
CC(C)OCCCn1c(=N)c(C(N)=S)cc2c(=O)n3ccccc3nc21	-2.0	7.1	95.8	·	56.5	100.7
CC(NC(=O)c1ccco1)c1cccc2ccccc12 (configuration not stated)	·	·	90.2	·	88.2	97.7
CC(C)(C)n1ncc2c(=O)n(CC(=O)NCc3ccccc3)cnc21	-1.0	-4.0	57.7	32.5	23.5*	79.7
CCOC(=O)c1cc2c(ccn2-c2ccc(F)cc2)n1CC(=O)N1CCN(C(=O)c2ccco2)CC1	1.0	-15.7	52.4	-6.5	21.7*	49.4*
C=CCNC(=O)C(=O)NN=C1CCN(C)CC1	1.0	·	94.8	·	96.5	95.8
COC(=O)c1cn(NC(=O)c2ccc(OC)c(OC)c2)c(=O)c2ccccc12	-4.0	·	·	·	·	·
Cc1cc(C(=O)N2CCN(C(c3ccccc3)c3ccccc3)CC2)on1	-10.0	40.2	107.9	1.9	91.3	98.7
CCn1c(N)c(C(=O)NC)sc1=S	9.0	-12.6	95.5	-2.1	20.1*	97.0
Cc1ccc(-c2cc(C(F)F)nc(NCC3CCCO3)n2)cc1 (configuration not stated)	2.0	17.4	80.5	·	89.1	89.0
Cc1c(Cl)cccc1Nc1nc(N)nc(CN2CCc3ccccc3C2)n1	4.0	·	89.1	·	14.9*	86.8
CC(=O)NC(CCS(C)(=O)=O)C(=O)Nc1ccc(Oc2ccccc2)cc1 (configuration not stated)	-2.0	-5.2	109.9	-0.1	91.3	99.0
CCOC(=O)C(CC)n1cnc2c(oc3ccccc32)c1=O (configuration not stated)	-1.0	0.3	·	-1.8	·	·
Cc1cc(C)n(-c2nc3ccccc3nc2N2CCCCCC2)n1	4.0	74.0*	89.8	6.5	88.2	98.8
Cc1ccccc1NCc1ccccc1O	7.0	-6.0	80.3	-0.5	94.2	95.9
COc1ccc(N2CCN(c3oc(Cc4ccccc4)nc3C#N)CC2)cc1	-17.0	·	82.2	·	35.4*	95.7
O=C(N/N=C/C(Br)=C\c1ccccc1)c1n[nH]c2c1CCC2	-2.0	·	22.3*	·	5.3*	51.2
Cc1ccc(-c2cc(C(=O)Nc3ccc4c(c3)OCCO4)c3ccccc3n2)cc1	-6.0	·	·	·	·	·
O=C(Nc1ccncc1)C1CCCN(S(=O)(=O)c2cccc3cccnc23)C1 (configuration not stated)	10.0	0.6	66.9	88.6*	23.9*	57.5
O=c1c2ccccc2sn1-c1ccccc1	100.0*	·	·	·	·	·
CCOC(=O)C1CCCn2c1nc1sc3c(c1c2=O)CCCC3 (configuration not stated)	14.0	-1.0	97.8	-3.1	89.3	96.8
